In ChEMBL document CHEMBL3232822, “Synthesis of novel spiropyrazoline oxindoles and evaluation of cytotoxicity in cancer cell lines” (Eur J Med Chem, 2014):

Legend:
MCF7 = experiment: Cytotoxicity against human HER2-deficient MCF7 cells expressing estrogen receptor after 48 hrs by MTT assay; assay type: functional; settings: MCF7, 48 h
Summary of the method: (§1)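 Cells (HEK 293T, MCF-7, MDA-MB-231 from ATCC) seeded the day before in medium with serum, penicillin G, streptomycin and 2 mM L-glutamine. Compounds in DMSO, serially diluted in medium, final DMSO ≤0.5% (v/v), same in controls. 48 h at 37 °C, 5% CO2. MTT 3 h, formazan dissolved in DMSO, A570. Triplicates, ≥3 experiments. GI50 from % viable cells.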

MDA-MB-231 = experiment: Cytotoxicity against human HER2/estrogen receptor-deficient MDA-MB-231 cells after 48 hrs by MTT assay; assay type: functional; settings: MDA-MB-231, 48 h; summary of the method: as §1
[1] = Solubility of the compound at 100 uM; assay type: physicochemical
[2] = Cytotoxicity against HEK293T cells after 48 hrs by MTT assay; assay type: cell-based, HEK-293T; settings: human; summary of the method: as §1
HEK-293T = experiment: Selectivity index, ratio of GI50 for HEK293T cells to GI50 for human HER2-deficient MCF7 cells; assay type: functional

| solubility [1] | Structure (SMILES) | GI50 (MCF7) [µM] | GI50 (MDA-MB-231) [µM] | GI50 at 48 h [2] [µM] | RatioGI50 (HEK-293T) |
| --- | --- | --- | --- | --- | --- |
| – | O=C1Nc2ccccc2[C@]12CC(c1ccccc1)=NN2 | > 100 | – | – | – |
| – | O=C1Nc2ccc(Cl)cc2[C@]12CC(c1ccccc1)=NN2 | > 100 | – | – | – |
| – | O=C1Nc2ccc(Br)cc2[C@]12CC(c1ccccc1)=NN2 | > 100 | – | – | – |
| – | CCOC(=O)[C@H]1C(c2ccccc2)=NN(c2ccccc2)[C@]12C(=O)Nc1ccc(Cl)cc12 | > 100 | – | – | – |
| – | O=C(c1ccccc1)[C@H]1C(c2ccccc2)=NN(c2ccccc2)[C@]12C(=O)Nc1ccc(Cl)cc12 | > 100 | – | – | – |
| – | O=C1Nc2ccccc2[C@]12[C@@H](c1ccccc1)C(c1ccccc1)=NN2c1ccccc1 | > 100 | – | – | – |
| – | O=C1Nc2ccc(Cl)cc2[C@]12[C@@H](c1ccccc1)C(c1ccccc1)=NN2c1ccccc1 | 37.7 | – | – | – |
| Insoluble | O=C1Nc2cc(Cl)ccc2[C@]12[C@@H](c1ccccc1)C(c1ccccc1)=NN2c1ccccc1 | 27.1 | > 50 | > 50 | >2 |
| – | O=C1Nc2ccc(Br)cc2[C@]12[C@@H](c1ccccc1)C(c1ccccc1)=NN2c1ccccc1 | 7.3 | > 100 | > 100 | >13 |
| – | O=C1Nc2cc(Br)ccc2[C@]12[C@@H](c1ccccc1)C(c1ccccc1)=NN2c1ccccc1 | 9.6 | 8.3 | 28.9 | 3 |
| – | COc1ccc(C2=NN(c3ccccc3)[C@]3(C(=O)Nc4ccc(Cl)cc43)[C@H]2c2ccccc2)cc1 | 33.9 | – | – | – |
| – | COc1ccc(C2=NN(c3ccccc3)[C@]3(C(=O)Nc4cc(Cl)ccc43)[C@H]2c2ccccc2)cc1 | 42.6 | – | – | – |
| – | COc1ccc(C2=NN(c3ccccc3)[C@]3(C(=O)Nc4c(Cl)cccc43)[C@H]2c2ccccc2)cc1 | 11.5 | > 100 | > 100 | >8 |
| – | COc1ccc(C2=NN(c3ccccc3)[C@]3(C(=O)Nc4cc(Br)ccc43)[C@H]2c2ccccc2)cc1 | 7 | 28.6 | > 100 | >14 |
| Insoluble | CC(C)(C)C1=NN(c2ccccc2)[C@]2(C(=O)Nc3cc(Cl)ccc32)[C@H]1c1ccccc1 | 21.7 | > 50 | > 50 | >2 |
| – | CC(C)(C)C1=NN(c2ccccc2)[C@]2(C(=O)Nc3c(Cl)cccc32)[C@H]1c1ccccc1 | 8.6 | 6.4 | 17.8 | 2 |
| – | CC(C)(C)C1=NN(c2ccccc2)[C@]2(C(=O)Nc3cc(Br)ccc32)[C@H]1c1ccccc1 | 8.5 | 15 | 20.9 | 2.5 |
| – | COc1ccc([C@H]2C(c3ccccc3)=NN(c3ccccc3)[C@]23C(=O)Nc2cc(Cl)ccc23)cc1 | > 100 | – | – | – |
